Measurements as given in the EternaBench riboswitch data.

System: MS2 coat protein
Assay: apparent Kd, MS2 coat protein; higher = weaker binding; RNA-MaP array; FMN 200 µM where present
In short: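 The titrant was SNAP-549-labelled MS2 coat protein, run from 0.7 or 1.5 nM in doubling steps to 3 µM. It was applied to designs transcribed by stalled E. coli RNA polymerase on Illumina sequencing-chip clusters, without ligand first and then with constant ligand, in 100 mM Tris-HCl pH 7.5, 80 mM KCl, 4 mM MgCl2, BSA, DTT, yeast tRNA and Tween-20. The apparent Kd is the median of filtered per-cluster binding-curve fits, with green signal normalised to red-channel RNA signal and control-cluster median Fmax.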

[1] = designed as: OFF switch for flavin mononucleotide, no ligand
[2] = ligand present: flavin mononucleotide, designed as: OFF switch for flavin mononucleotide
[3] = designed as: ON switch for flavin mononucleotide, no ligand
[4] = ligand present: flavin mononucleotide, designed as: ON switch for flavin mononucleotide

Sequence	apparent Kd [1] [nM]	apparent Kd [2] [nM]	apparent Kd [3] [nM]	apparent Kd [4] [nM]
CAAAUCUGAGGAUAUCGAUAUUUGUACAUGAGGAUCACCCAUGUCCUAUUUAUAAAAUCCCGAGAAGGCAGUGUAU	14.6	22.9	–	–
AGAUGGUGAUGUUAUCUUCGUCGGACAUGAGGAUCACCCAUGUAGGAUAUGCUACUCAAAGAGUAGCAGAAGGACAUGUAUCUU	119	896	–	–
CUGAUGUGAGGAUAUCGGGCUACAGGCCUGCUGCUAGCAAACGAGAAGGCACAUGAGGAUCACCCAUGUGAUAG	15.9	35.1	–	–
UUUAUGUAAGGAUAUGCGGGCGGGCGUGAAAAUGUUUGUUUGUAGAAGGUACAUGAGGAUCACCCAUGUAGUGG	145	201	–	–
UGUAUGGACAGAGGAUAUACGGAUAGGAUCUACUAUCCUCCUUAAAUAACAUGAGGAUCACCCAUGUAGAAGGCUGUCCAUACU	18.6	43.5	–	–
AAGAAGUUAGGAUAUGCAUGGCGGGACUUGCGUCGUGGCGUGCAGAAGGAACAUGAGGAUCACCCAUGUAAAGA	29.1	18.3	–	–
AGUCUCACUGAAGGAUAUGCAGGGUUUCAAGGGUUUCCUGCGACAUGAGGAUCACCCAUGUAAAUGCAGAAGGUCAGGACCCAA	6.63	32.8	–	–
UUCAGCGAUCAAGGAUAUCUAUAAACAUGCGGACAUGAGGAUCACCCAUGUUGAUCACCCAUGUGGGAGAAGGUGAACAUGAGG	–	–	174	72.9
UUGGACGUCGUAGGAUAUGUAGGAUAUUCCUACAUGAGGAUCACCCAUGUUGACAUGUAAGAAGGACAGAAGGACGAUGUCCAU	–	–	208	12.2
CAGCGGGCAGGAUAUGCACCUUGAGACAAAUGUCUGUCCGGACAUGAGGAUCACCCAUGUAGAAGGGCCACGGA	55.4	44.5	–	–
UAGAAGUCAGGAUAUGCUGCUCGUCACUUGCGUGAUGAGUAGCAGAAGGGACAUGAGGAUCACCCAUGUAAAGG	208	424	–	–
ACAAGGCAUGUAGGAUAUCCAUUGCGUCGCGAUGGAGAAGGACAACACACAUGAGGAUCACCCAUGUGGUCACCCAUGUCGUGU	51.3	169	–	–
AAACUGGAGGACAAGGAUAUGUGCUCUACGACAUGAGGAUCACCCAUGUGAGACGUAGUAGUGAAACAGAAGGUGUCCUAUUGUA	–	–	20.1	11.6
CCGGACAUUCGGACAUGAGGAUCACCCAUGUAGGCGGAUUCACAGGAUAUAAGUUCGUCCGAGACUUAGAAGGGUGGCUUCCGA	–	–	119	54.6
UUGGCACAUGAGGAUCACCCAUGUUAGGAUAUUGUGGUAGAAACAGCUGGGAAACGCACGAGAAGGGACACACG	37.1	55.5	–	–
GGGUACAUCGGAGGAUAUCAUGUAAAUACAUGAGGAUCACCCAUGUCGAUGGAGACAUCGGUGAUUGAGAAGGCCGAUGUACCG	–	–	14.8	90
AAGGAUAGAGGAUAUACAUAGAUACAGAUUCAUGUAGUCCUACAUGAGGAUCACCCAUGUAGAAGGCUAUCCUA	15.6	83.8	–	–
UUUCGGCAUGUAGGAUAUGGGUCCGAUUAGGAUUUAGAAGGACAUGAGGAUCACCCAUGUGCAUUUAAUUGGUCAUUACCUUUU	62.9	74	–	–
CUGUAGAUAUCAGGAUAUCUAUUUCCUACAUGAGGAUCACCCAUGUAGGUGAUCACCCAAGUAAAGGAGAAGGGAUAUCUAUAG	–	–	65	23.2
CUCAGACAUGAGGAUCACCCAUGUGAGGAUAUGAUGCGAUCGUCGAAAGACGAUAGCAUCAGAAGGUACAAAUG	53.1	40.5	–	–
GUGUAGGUAGGAUAUACAUGAGGAUCACCCAUGUGAAUAAGAUAGAAUAAGAUAAAGUGUAGAAGGGCUAGUGU	39.6	31.9	–	–

Sequence	apparent Kd [1] [nM]	apparent Kd [2] [nM]	apparent Kd [3] [nM]	apparent Kd [4] [nM]
AGGUCAACCACAGGAUAUGGCUAGCAUAGCUAGCCAGAAGGGUGGUCGUAACUAUGUAAAUACAUGAGGAUCACCCAUGUAUCC	–	–	134	25.4
GAAUGUUGGCUAGGAUAUGCAUUUUGAGAGGUAGCAGAAGGAGCGCACAUGAGGAUCACCCAUGUUAGCAUUGGGCGUCUCUCA	5.76	16.3	–	–
AAAACUUCAGAGAAGGACCCAUCGGCGAGAUGGGUAGGAUAUCUGACUUGAGGUGUCCUGACAUGAGGAUCACCCAUGUAUAAA	418	61.4	–	–
GAGAAGUCAGGAUAUGCAUGGCGGGACUUGCGUCGUGGCGUGCAGAAGGGACAUGAGGAUCACCCAUGUGGAGA	125	291	–	–
GUUAAUUAGUGAGGAUAUACAGUAUUUAAUACUGUAGAAGGCACAAUCCUCAAGACAUGAGGAUCACCCAUGUGAUAAUAAGAU	54.4	203	–	–
GGAUCGAAUGUGAGGAUAUGCUGGUCCUUGGAUCAGCAGAAGGCACAUGAGGAUCACCCAUGUGACUAAGAUCC	32.7	248	–	–
AAAUUAAGAAGAGGAUAUUGACAUGAGGAUCACCCAUGUAUUUGGGAGUGUUUACUGAAUUCUUACGAGAAGGCUUACGAACUU	–	190	–	–
AUCAGCUCGGCAGGAUAUACGUCACUGCGUCAGCAGUGUGGUAAGAUCACAUGAGGAUCACCCAUGUAGAAGGGACGAGCUGAU	11.4	74.5	–	–
CGUAUGUCAGGAUAUGCGUAUGCCGCUCAGGGCGAGCGGCAGCAGAAGGGACAUGAGGAUCACCCAUGUUCGGG	71.4	49.3	–	–
UAAUAAUAAUAAUAAUGGACUGAUACAUGAGGAUCACCCAUGUAGGAUAUGCAGUGGAAUACACUGCAGAAGGACAUACAGUCC	16.6	17.2	–	–
UAUAUAUAGGCAGGAUAUACAUGAAUAUAUAUGAUGUAGUAUGAUGUAACAUGAGGAUCACCCAUGUAGAAGGGCCAAUAUAUA	48	152	–	–
GCGAUGUCAGGAUAUGUGUAAAGAAUAAAACAAAUAACAACACAGAAGGGACAUGAGGAUCACCCAUGUUACGC	30.1	37.2	–	–
AAGAAACAUGAGGAUCACCCAUGUCACCUCACACGAGGAUAUCUGAAUCGAUUAGAUUACGGAGAAGGCGUGAGAA	–	–	30.2	18.3
UGGCUACAUGAGGAUCACCCAUGUCAGGAUAUGCCGUUGGAUUGCCUUCGUCGUUCGGGUAGAAGGGACUGCGU	30.3	27.5	–	–
AUCUUUGACUUUACUAGAAUAGGGCAGGAUAUACAUGAGGAUCACCCAUGUUAAGCACGUAAGAGGUAGAAGGGCCCUUGUCAU	16.1	13.6	–	–
CCGACGAAAGUCGAACGAUGUAGCAGAAGGACAUGAGGAUCACCCAUGUCAGCUGUAACAGCCAUGUAGGAUAUGCUACAUCGG	4.44	5.53	–	–
AACAAAUAUGAUCAUUAUGUAAGGCAGGAUAUCCCACAUGAGGAUCACCCAUGUACAGUACAUAGGGAGAAGGGCCGAAUGGGA	–	–	72	6.8
CCUCUACAUGAGGAUCACCCAUGUGAGGAUAUGUGAGGCGCGCUCGAUGAGCGCACCGAUAGAAGGCAUGUGGU	25.8	70.5	–	–
AUCAGGUCGUCAGGAUAUACGUCACUGCGUCAGCAGUGUGGUAAGAUCACAUGAGGAUCACCCAUGUAGAAGGGACGAGCUGAU	13.2	311	–	–
CGCUGUCACGCAGGAUAUGCAUUGGAUUCCAAUGCAGAAGGGCGAUUACAUGAGGAUCACCCAUGUGUCGACAGUGAAGAAGAG	–	–	599	44
GGGUGGCGUAGAGGAUAUGUGUUACAUGAGGAUCACCCAUGUGCAUAUGAUGUUCGUGUGUAUGCAUAGAAGGCUACGUCGCUA	–	–	222	125
